# In ChEMBL document CHEMBL1121429, “Soft drugs. 1. Labile quaternary ammonium salts as soft antimicrobials” (J Med Chem, 1980):
# Legend:
# Type in all cases: functional
# Staphylococcus aureus [1] = experiment: Sterilization time for contact germicidal efficiency (CGE) of salt was tested against Staphylococcus aureus at pH 7.0, concentration 1116.0 ppm
# How it was run: (§1)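 Test solutions of the quaternary salt in buffer stood 30 min at room temperature. 0.2 mL of overnight broth culture was added to 5 mL of solution. Inocula: S. aureus ATCC 6538 6-8 × 10^6 cfu/mL, P. aeruginosa ATCC 9027 12-13 × 10^6/mL, S. pyogenes ATCC 19615 5 × 10^6 cfu/mL. At 0.5-30 min intervals a loop was subcultured into nutrient broth and incubated 7 days at 37 °C. Sterilization time is the first interval giving no growth.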
# Staphylococcus aureus [2] = experiment: Minimum inhibitory concentration of salt was tested against Staphylococcus aureus aureus at 0.1 M NaH2PO4 adjusted to pH 7.0
# How it was run: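 Bacteria grown 18-20 h at 37 °C in tryptose phosphate broth, adjusted to OD650 0.01, then diluted into double-strength medium to about 2 × 10^5 viable organisms/mL. Compound in 0.1 M NaH2PO4 pH 7.0 was serially twofold diluted into sterile water and added 1:1 to the cultures. MIC read after 18-20 h at 37 °C, with viability, sterility and buffer controls.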
# Pseudomonas aeruginosa [3] = experiment: Sterilization time for contact germicidal efficiency (CGE) of salt was tested against at Pseudomonas aeruginosa at pH 7.0, concentration 1116.0 ppm; how it was run: as §1
# Bacillus subtilis = experiment: Minimum inhibitory concentration of salt was tested against Bacillus subtilis at 0.1 M NaH2PO4 adjusted to pH 7.0
# Salmonella typhimurium = experiment: Minimum inhibitory concentration of salt was tested against Salmonella Typhimurium […] at 0.1 M NaH2PO4 adjusted to pH 7.0; details: Salmonella enterica
# Streptococcus pyogenes [4] = experiment: Minimum inhibitory concentration of salt was tested against Streptococcus pyogenes aureus at 0.1 M NaH2PO4 adjusted to pH 7.0
# Pseudomonas aeruginosa [5] = experiment: Minimum inhibitory concentration of salt was tested against Pseudomonas aeruginosa at 0.1 M NaH2PO4 adjusted to pH 7.0
# Streptococcus pyogenes [6] = experiment: Sterilization time for contact germicidal efficiency (CGE) of salt was tested against at Streptococcus pyogenes at pH 7.0, concentration 1116.0 ppm
# How it was run: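 Streptococcus pyogenes ATCC 19615 overnight culture, 5 × 10^6 cfu/mL; 0.2 mL into 5 mL test solution of salt in buffer, left 30 min at room temperature beforehand. At timed intervals (0.5 to 30 min), a 3-mm loop was transferred to sterile nutrient broth and incubated at 37 °C for 7 days. Sterilization time is the shortest interval without growth; buffer-only and viability controls were run.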
# Pseudomonas aeruginosa [7] = experiment: Sterilization time for contact germicidal efficiency (CGE) of salt was tested against Pseudomonas aeruginosa at pH 7.0, concentration 254 ppm
# Staphylococcus aureus [8] = experiment: Sterilization time for contact germicidal efficiency (CGE) of salt was tested against Staphylococcus aureus at pH 7.0, concentration 254 ppm
# Streptococcus pyogenes [9] = experiment: Sterilization time for contact germicidal efficiency (CGE) of salt was tested against Streptococcus pyogenes at pH 7.0, concentration 254 ppm
# Streptococcus pyogenes [10] = experiment: Sterilization time for contact germicidal efficiency (CGE) of salt was tested against Streptococcus pyogenes at pH 7.0, concentration 610 ppm; how it was run: as §1
# Staphylococcus aureus [11] = experiment: Sterilization time for contact germicidal efficiency (CGE) of salt was tested against Staphylococcus aureus at pH 7.0, concentration 610 ppm; how it was run: as §1
# Pseudomonas aeruginosa [12] = experiment: Sterilization time for contact germicidal efficiency (CGE) of salt was tested against Pseudomonas aeruginosa at pH 7.0, concentration 610 ppm; how it was run: as §1
MIC (Staphylococcus aureus [2]) [µg/mL],MIC (Bacillus subtilis) [µg/mL],MIC (Salmonella typhimurium) [µg/mL],MIC (Streptococcus pyogenes [4]) [µg/mL],MIC (Pseudomonas aeruginosa [5]) [µg/mL],SMILES,also measured
130,32.6,522,32.6,1040,CCCCCCCCCCCC(=O)OC[n+]1cccc(C(=O)NCC)c1.[Cl-],Time (Staphylococcus aureus [1]): 0.5 min; Time (Pseudomonas aeruginosa [3]): 3 min; Time (Streptococcus pyogenes [6]): 0.5 min
1.3,> 42.4,> 42.4,> 42.4,> 42.4,CCCCCCCCCCCCCCCC(=O)OC[N+]1=CN(C)CC1.[Cl-],
,,1070,,,CCCCCCCCCCCCCCCC(=O)OC[n+]1ccccc1.[Cl-],
,,,,,Cn1ccnc1 [1-METHYLIMIDAZOLE],Time (Pseudomonas aeruginosa [7]): >30 min; Time (Staphylococcus aureus [8]): >30 min; Time (Streptococcus pyogenes [9]): >30 min
,,,,,CCCCCCCCCCCC(=O)O [DODECANOATE],Time (Streptococcus pyogenes [10]): >30 min; Time (Staphylococcus aureus [11]): >30 min; Time (Pseudomonas aeruginosa [12]): >30 min
